Experimental data reported in ChEMBL document CHEMBL3611968, “Reengineered tricyclic anti-cancer agents” (Bioorg Med Chem, 2015).
Activity calls are given as the source filed them. The calls are words filed in the database; no cut-off is given here.

Tested on: NCI-H1650
Assay: Cytotoxicity against human NCI-H1650 cells assessed as growth inhibition after 48 hrs by MTT assay
Assay type: functional
Outline: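 H1650 cells were exposed to drug for 48 h at five concentrations bracketing 1–40 μM in 10 μM steps, with MTT read-out. GI50 is given only where the data form a sigmoidal dose response.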

## O=S(=O)(NCCCN1c2ccccc2Sc2ccc(Cl)cc21)c1ccc(Oc2ccccc2)cc1
NCI-H1650, 48 h
  GI50: > 40 µM

## O=S(=O)(NCCCN1c2ccccc2CCc2cccnc21)c1ccc(OC(F)(F)F)cc1
NCI-H1650, 48 h
  GI50: 22 µM

## O=S(=O)(NC1CCC2(OC1)c1ccccc1CCc1ccccc12)c1ccccc1 (stereo not drawn)
NCI-H1650, 48 h
  GI50: 22 µM

## O=S(=O)(NCCCN1c2ccccc2CCc2cncnc21)c1ccc(Cl)cc1
  GI50: inactive

## O=S(=O)(NCCNC1c2ccccc2CCc2ccccc21)c1ccc(Cl)cc1
NCI-H1650, 48 h
  GI50: 26 µM

## O=S(=O)(NCCN1c2ccccc2CCc2ccc(Cl)cc21)c1ccc(Cl)cc1
NCI-H1650, 48 h
  GI50: 19.1 µM

## CC(=O)Nc1ccc(S(=O)(=O)NCCCN2c3ccccc3CCc3ccc(Cl)cc32)cc1
NCI-H1650, 48 h
  GI50: 15 µM

## O=S(=O)(NCCCN(c1ccccc1)c1cccc(Cl)c1)c1ccc(C(F)(F)F)cc1
  GI50: inactive

## O=S(=O)(NCCCN1c2ccccc2CCc2ccc(Cl)cc21)c1cc(Cl)sc1Cl
NCI-H1650, 48 h
  GI50: 25 µM

## O=S(=O)(NCCCN1c2ccccc2OCc2cccnc21)c1ccc(Cl)cc1
NCI-H1650, 48 h
  GI50: > 40 µM

## CN(C)S(=O)(=O)NCCCN1c2ccccc2CCc2ccccc21
  GI50: inactive

## O=S(=O)(NCCCN1c2ccccc2CCc2ccccc21)c1cccnc1
  GI50: inactive

## CN(CCN1c2ccccc2Sc2ccc(Cl)cc21)S(=O)(=O)c1ccc(Cl)cc1
  GI50: inactive

## CN(C)CCCN1c2ccccc2Sc2ccc(Cl)cc21 [CHLORPROMAZINE]
NCI-H1650, 48 h
  GI50: 30.3 µM

## O=S(=O)(c1ccc(Cl)cc1)N1CCCCC1CCN1c2ccccc2CCc2ccccc21 (stereo not drawn)
  GI50: inactive

## O=S(=O)(NCCCN1c2ccccc2CCc2cccnc21)c1ccc(Cl)cc1
NCI-H1650, 48 h
  GI50: 27 µM

## O=S(=O)(NCCCN1c2ccccc2CCc2ccc(Cl)cc21)c1ccc2ccccc2c1
NCI-H1650, 48 h
  GI50: > 40 µM

## O=S(=O)(c1ccc(Cl)cc1)N1CCC(=C2c3ccccc3CCc3ccccc32)CC1
  GI50: inactive

## O=S(=O)(N[C@H]1CC[C@@H](N2c3ccccc3CCc3ccccc32)CC1)c1ccc(Cl)cc1
NCI-H1650, 48 h
  GI50: 10 µM

## O=C1COc2ccc(S(=O)(=O)NCCCN3c4ccccc4CCc4ccccc43)cc2N1
NCI-H1650, 48 h
  GI50: 22 µM

## O=S(=O)(NCCCN1c2ccccc2CCc2ccc(Cl)cc21)c1ccc(Cl)cc1F
NCI-H1650, 48 h
  GI50: 20.8 µM

## O=S(=O)(NCCCN1c2ccccc2CCc2ccccc21)C(F)(F)F
  GI50: inactive

## Cc1ccc(S(=O)(=O)NCCCCN2c3ccccc3Sc3ccc(Cl)cc32)cc1
NCI-H1650, 48 h
  GI50: > 40 µM

## O=S(=O)(NCC/C=C1/c2ccccc2Sc2ccc(Cl)cc21)c1ccc(Cl)cc1
NCI-H1650, 48 h
  GI50: > 40 µM

## O=S(=O)(NCCCCN1c2ccccc2CCc2ccc(Cl)cc21)c1ccc(OC(F)(F)F)cc1
  GI50: inactive

## COC(=O)NCCCCN1c2ccccc2Sc2ccc(Cl)cc21
NCI-H1650, 48 h
  GI50: > 40 µM

## O=S(=O)(NC1CCC2(OC1)c1ccccc1CCc1ccccc12)c1ccc(F)cc1 (stereo not drawn)
NCI-H1650, 48 h
  GI50: 20 µM

## CC(=O)Nc1ncc(S(=O)(=O)NCCCN2c3ccccc3CCc3ccccc32)s1
NCI-H1650, 48 h
  GI50: > 40 µM

## O=S(=O)(NC[C@@H](O)CN1c2ccccc2CCc2ccccc21)c1ccc(OC(F)(F)F)cc1
NCI-H1650, 48 h
  GI50: 18 µM

## Cn1ccc2c(S(=O)(=O)NCCCN3c4ccccc4CCc4ccccc43)cccc21
NCI-H1650, 48 h
  GI50: > 40 µM

## O=S(=O)(c1ccc(OC(F)(F)F)cc1)N1CCCCC1CCN1c2ccccc2CCc2ccccc21 (stereo not drawn)
  GI50: inactive

## CN(CCCN1c2ccccc2CCc2ccc(Cl)cc21)S(=O)(=O)c1ccc(C(F)(F)F)cc1
  GI50: inactive

## O=S(=O)(NCCCN1c2ccccc2CCc2ccc(Cl)cc21)c1ccccc1OC(F)(F)F
NCI-H1650, 48 h
  GI50: 25 µM

## O=S(=O)(NC1CCC2(OC1)c1ccccc1CCc1ccccc12)c1ccc(Cl)cc1 (stereo not drawn)
NCI-H1650, 48 h
  GI50: 25 µM

## Cn1c(=O)oc2cc(S(=O)(=O)NCCCN3c4ccccc4CCc4ccccc43)ccc21
NCI-H1650, 48 h
  GI50: > 40 µM

## O=S(=O)(NCCN1c2ccccc2CCc2ccc(Cl)cc21)c1ccc(OC(F)(F)F)cc1
NCI-H1650, 48 h
  GI50: 22 µM

## NCCCN1c2ccccc2CCc2ccc(Cl)cc21
NCI-H1650, 48 h
  GI50: 10 µM

## O=S(=O)(N[C@H]1CCC[C@@H](N2c3ccccc3CCc3ccccc32)C1)c1ccc(OC(F)(F)F)cc1
NCI-H1650, 48 h
  GI50: 25 µM

## CN(C)C(=O)NCCCN1c2ccccc2CCc2ccc(Cl)cc21
NCI-H1650, 48 h
  GI50: > 40 µM

## O=C(NCCCN1c2ccccc2CCc2ccc(Cl)cc21)c1ccccc1
  GI50: inactive

## CCN(CC)C(C)CN1c2ccccc2Sc2ccccc21 (stereo not drawn) [ETHOPROPAZINE]
NCI-H1650, 48 h
  GI50: > 40 µM

## CC(CNS(=O)(=O)c1ccc(Cl)cc1)CN1c2ccccc2CCc2ccccc21 (stereo not drawn)
NCI-H1650, 48 h
  GI50: 23 µM

## O=S(=O)(NCCCN1c2ccccc2OCc2cccnc21)c1ccc(OC(F)(F)F)cc1
NCI-H1650, 48 h
  GI50: 19.1 µM

## O=S(=O)(NCCCN1c2ccccc2CCc2cncnc21)c1ccc(OC(F)(F)F)cc1
NCI-H1650, 48 h
  GI50: > 40 µM

## O=S(=O)(NCCCN1c2ccccc2CCc2ccc(Cl)cc21)c1ccc(F)cc1
NCI-H1650, 48 h
  GI50: > 40 µM

## O=S(=O)(NCCCN1c2ccccc2CCc2ncccc21)c1ccc(Cl)cc1
NCI-H1650, 48 h
  GI50: 30 µM

## O=S(=O)(NCCCN1c2ccccc2CCc2ccc(Cl)cc21)c1cnc(Cl)c(Br)c1
NCI-H1650, 48 h
  GI50: > 40 µM

## O=S(=O)(NCCCN1c2ccccc2CCc2ccccc21)c1ccc(Cl)cc1
NCI-H1650, 48 h
  GI50: 20.6 µM

## O=S(=O)(NC1CCCC(=C2c3ccccc3CCc3ccccc32)C1)c1ccc(OC(F)(F)F)cc1 (stereo not drawn)
NCI-H1650, 48 h
  GI50: 15 µM

## O=S(=O)(NCCCN1c2ccccc2CCc2ccccc21)c1cnc(Cl)c(Br)c1
NCI-H1650, 48 h
  GI50: > 40 µM

## O=S(=O)(NCCCN1CCCCc2ccccc21)c1ccc(Cl)cc1
  GI50: inactive

## O=S(=O)(NCCC=C1c2ccccc2CCc2ccccc21)c1ccc(F)cc1
NCI-H1650, 48 h
  GI50: 20 µM

## O=S(=O)(c1ccc(OC(F)(F)F)cc1)N1CCCCC1CCN1c2ccccc2Sc2ccc(Cl)cc21 (stereo not drawn)
  GI50: inactive

## O=S(=O)(NCCCN1c2ccccc2CCc2ccccc21)N1CCOCC1
  GI50: inactive

## CN(C)CCC=C1c2ccccc2CCc2ccccc21 [AMITRIPTYLINE]
NCI-H1650, 48 h
  GI50: > 40 µM

## O=C(NCCCN1c2ccccc2CCc2ccc(Cl)cc21)NS(=O)(=O)c1ccc(OC(F)(F)F)cc1
  GI50: inactive

## O=S(=O)(NCCCN1c2ccccc2CCc2ccccc21)c1ccc(OC(F)(F)F)cc1
NCI-H1650, 48 h
  GI50: 22 µM

## O=S(=O)(N[C@H]1CC[C@@H](N2c3ccccc3CCc3ccccc32)CC1)c1ccc(OC(F)(F)F)cc1
NCI-H1650, 48 h
  GI50: > 40 µM

## O=S(=O)(c1ccc(OC(F)(F)F)cc1)N1CCC(=C2c3ccccc3CCc3ccccc32)CC1
  GI50: inactive

## O=S(=O)(NCCN1c2ccccc2CCc2ccc(Cl)cc21)c1ccc(C(F)(F)F)cc1
NCI-H1650, 48 h
  GI50: 16.4 µM

## O=S(=O)(NCCCN1c2ccccc2CCc2ncccc21)c1ccc(OC(F)(F)F)cc1
NCI-H1650, 48 h
  GI50: 27 µM

## O=S(=O)(NCCC=C1c2ccccc2CCc2ccccc21)c1ccc(Cl)cc1
NCI-H1650, 48 h
  GI50: 18 µM

## Cc1ccccc1S(=O)(=O)NCCCN1c2ccccc2Sc2ccc(Cl)cc21
  GI50: inactive

## O=S(=O)(NCCCN1c2ccccc2CCc2ccc(Cl)cc21)c1ccc(C(F)(F)F)cc1
NCI-H1650, 48 h
  GI50: 12.6 µM

## COc1ccc(OC(=O)NCCCN2c3ccccc3Sc3ccc(Cl)cc32)cc1
  GI50: inactive

## O=S(=O)(NCCCN1c2ccccc2CCc2ccccc21)c1ccc(Oc2ccccc2)nc1
NCI-H1650, 48 h
  GI50: > 40 µM

## O=S(=O)(NCCN1c2ccccc2Sc2ccc(Cl)cc21)c1ccc(C(F)(F)F)cc1
NCI-H1650, 48 h
  GI50: 25 µM

## CN(CCN1c2ccccc2CCc2ccc(Cl)cc21)S(=O)(=O)c1ccc(C(F)(F)F)cc1
  GI50: inactive

## N#Cc1ccc(S(=O)(=O)NCCCN2c3ccccc3Sc3ccc(Cl)cc32)cc1
NCI-H1650, 48 h
  GI50: > 40 µM

## O=S(=O)(NC1CCC(=C2c3ccccc3CCc3ccccc32)CC1)c1ccc(OC(F)(F)F)cc1 (stereo not drawn)
NCI-H1650, 48 h
  GI50: 20 µM

## O=S(=O)(N[C@H]1CC[C@H](N2c3ccccc3CCc3ccccc32)CC1)c1ccc(Cl)cc1
NCI-H1650, 48 h
  GI50: 15 µM

## CC(=O)NCCCN1c2ccccc2CCc2ccc(Cl)cc21
  GI50: inactive

## COc1ccc(S(=O)(=O)NCCCN2c3ccccc3CCc3ccc(Cl)cc32)cc1
NCI-H1650, 48 h
  GI50: 24.4 µM

## CC(CN1c2ccccc2Sc2ccccc21)N(C)C (stereo not drawn) [PROMETHAZINE]
NCI-H1650, 48 h
  GI50: > 40 µM

## O=S(=O)(NCCCN1c2ccccc2CCc2ccc(Cl)cc21)c1ccc(Cl)cc1Cl
  GI50: inactive

## N#Cc1ccc(S(=O)(=O)NCCC=C2c3ccccc3CCc3ccccc32)cc1
NCI-H1650, 48 h
  GI50: 25 µM

## O=S(=O)(NCCCN1c2ccccc2Sc2ccc(Cl)cc21)c1ccc(OC(F)(F)F)cc1
NCI-H1650, 48 h
  GI50: > 40 µM

## O=S(=O)(NCCCCN1c2ccccc2CCc2ccc(Cl)cc21)c1ccc(Cl)cc1
  GI50: inactive

## CC(=O)NCCCN1c2ccccc2Sc2ccc(Cl)cc21
NCI-H1650, 48 h
  GI50: > 40 µM

## CN(C)CCC=C1c2ccccc2COc2ccccc21 [DOXEPIN]
NCI-H1650, 48 h
  GI50: > 40 µM

## O=S(=O)(NCCCN(c1ccccc1)c1cccc(Cl)c1)c1ccc(Cl)cc1
  GI50: inactive

## O=S(=O)(N[C@H]1CC[C@H](N2c3ccccc3CCc3ccccc32)CC1)c1ccc(OC(F)(F)F)cc1
NCI-H1650, 48 h
  GI50: 10 µM

## N#Cc1ccc(S(=O)(=O)NCCCN2c3ccccc3CCc3ccc(Cl)cc32)cc1
NCI-H1650, 48 h
  GI50: 20 µM

## Cc1nn(C)c(Cl)c1S(=O)(=O)NCCCN1c2ccccc2CCc2ccccc21
NCI-H1650, 48 h
  GI50: > 40 µM

## O=S(=O)(NCCCN1c2ccccc2CCc2ccccc21)c1ccc(N2CCOCC2)cn1
NCI-H1650, 48 h
  GI50: > 40 µM

## O=S(=O)(NCCCN1c2ccccc2CCc2ccc(Cl)cc21)c1ccccc1
NCI-H1650, 48 h
  GI50: 25 µM

## O=S(=O)(NCCCN1c2ccccc2CCc2ccc(Cl)cc21)c1ccc(Cl)cc1
NCI-H1650, 48 h
  GI50: 20 µM

## CN(CCCN1c2ccccc2Sc2ccc(Cl)cc21)S(=O)(=O)c1ccc(Cl)cc1
  GI50: inactive

## O=S(=O)(NCCCCN1c2ccccc2CCc2ccc(Cl)cc21)c1ccc(C(F)(F)F)cc1
  GI50: inactive

## O=S(=O)(NCCCN1c2ccccc2CCc2ccc(Cl)cc21)c1ccc(Cl)c(Cl)c1
NCI-H1650, 48 h
  GI50: 21.3 µM

## O=S(=O)(NCCNC1c2ccccc2CCc2ccccc21)c1ccc(OC(F)(F)F)cc1
NCI-H1650, 48 h
  GI50: 25 µM

## CC(CNS(=O)(=O)c1ccc(OC(F)(F)F)cc1)CN1c2ccccc2CCc2ccccc21 (stereo not drawn)
NCI-H1650, 48 h
  GI50: 20 µM

## CC(C)S(=O)(=O)NCCCN1c2ccccc2CCc2ccc(Cl)cc21
  GI50: inactive

## O=S(=O)(N[C@@H]1CCC[C@@H](N2c3ccccc3CCc3ccccc32)C1)c1ccc(OC(F)(F)F)cc1
NCI-H1650, 48 h
  GI50: 18 µM

## NCCCN1c2ccccc2Sc2ccc(Cl)cc21
NCI-H1650, 48 h
  GI50: 10 µM

## O=S(=O)(CCCN1c2ccccc2CCc2ccc(Cl)cc21)c1ccc(OC(F)(F)F)cc1
  GI50: inactive

## COc1ccc(S(=O)(=O)NCCCN2c3ccccc3Sc3ccc(Cl)cc32)cc1
NCI-H1650, 48 h
  GI50: > 40 µM

## O=S(=O)(NC1CCCC(=C2c3ccccc3CCc3ccccc32)C1)c1ccc(Cl)cc1 (stereo not drawn)
NCI-H1650, 48 h
  GI50: 17 µM
